Test results from ChEMBL document CHEMBL4689842, “EUbOPEN Chemogenomics Library wave 1” (2021).

Tested on: U2OS
Test: Multiplex assay against U2OS
Format: toxicity, cell-based
Settings: human
Procedure, shortened: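 Cells were classed with CellPathfinder machine-learning gating, first as Hoechst high-intensity objects or normal cells, then (normal cells) as healthy, pyknosed or fragmented nuclei, and finally (pyknosed cells) as mitotic or apoptotic. Staining of live cells at seeding used Hoechst33342, BioTracker Green Microtubule Cytoskeleton Dye, MitoTracker Red and Annexin V Alexa Fluor 680, with imaging on a CQ1 microscope at 37°C and 5% CO2 after compound addition. Tubulin, mitochondrial-mass and membrane-permeability phenotypes are per cents of healthy-nucleus cells.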

[1] = 12 h, 1 µM, compound concentration 1 uM, replicate 1
[2] = 12 h, 1 µM, compound concentration 1 uM, replicate 2
[3] = 12 h, 10 µM, compound concentration 10 uM, replicate 1
[4] = 12 h, 10 µM, compound concentration 10 uM, replicate 2
[5] = 24 h, 1 µM, compound concentration 1 uM, replicate 1
[6] = 24 h, 1 µM, compound concentration 1 uM, replicate 2
[7] = 24 h, 10 µM, compound concentration 10 uM, replicate 1
[8] = 24 h, 10 µM, compound concentration 10 uM, replicate 2
[9] = 48 h, 1 µM, compound concentration 1 uM, replicate 1
[10] = 48 h, 1 µM, compound concentration 1 uM, replicate 2
[11] = 48 h, 10 µM, compound concentration 10 uM, replicate 1
[12] = 48 h, 10 µM, compound concentration 10 uM, replicate 2

With `COC(=N)c1nc2ccc3ncnc(Nc4ccc(OC)cc4F)c3c2s1` the “Population Apoptotic (%)” value [1] was 36%, the “Population Fragmented Nuclei (%)” value [1] was 9% and the “Population Healthy Nuclei (%)” value [1] was 78%. For the same compound, the “Population Hoechst High Intensity Objects (%)” value [1] was 8%, the “Population Membrane Permeable-Phenotype (%)” value [1] was 17% and the “Population Mitochondria Different-Phenotype (%)” value [1] was 25%. For the same compound, the “Population Mitotic Cells (%)” value [1] was 63%, the “Population Normal (%)” value [1] was 91% and the “Population Pyknosed Nuclei (%)” value [1] was 12%. The “Population Tubulin-Different-Phenotype (%)” value [1] was 27%, the “Total Cell Count” value [1] was 162 and the “Population Apoptotic (%)” value [2] was 23%. For the same compound, the “Population Fragmented Nuclei (%)” value [2] was 10%, the “Population Healthy Nuclei (%)” value [2] was 75% and the “Population Hoechst High Intensity Objects (%)” value [2] was 6%. The “Population Membrane Permeable-Phenotype (%)” value [2] was 16%, the “Population Mitochondria Different-Phenotype (%)” value [2] was 30% and the “Population Mitotic Cells (%)” value [2] was 76%. The “Population Normal (%)” value [2] was 93%, the “Population Pyknosed Nuclei (%)” value [2] was 13% and the “Population Tubulin-Different-Phenotype (%)” value [2] was 33%. For the same compound, the “Total Cell Count” value [2] was 110, the “Population Apoptotic (%)” value [3] was 37% and the “Population Fragmented Nuclei (%)” value [3] was 2%. For the same compound, the “Population Healthy Nuclei (%)” value [3] was 92%, the “Population Hoechst High Intensity Objects (%)” value [3] was 1% and the “Population Membrane Permeable-Phenotype (%)” value [3] was 10%. The “Population Mitochondria Different-Phenotype (%)” value [3] was 19%, the “Population Mitotic Cells (%)” value [3] was 62% and the “Population Normal (%)” value [3] was 98%. For the same compound, the “Population Pyknosed Nuclei (%)” value [3] was 5%, the “Population Tubulin-Different-Phenotype (%)” value [3] was 25% and the “Total Cell Count” value [3] was 190. The “Population Fragmented Nuclei (%)” value [4] was 13%, the “Population Healthy Nuclei (%)” value [4] was 77% and the “Population Hoechst High Intensity Objects (%)” value [4] was 13%. For the same compound, the “Population Membrane Permeable-Phenotype (%)” value [4] was 8%, the “Population Mitochondria Different-Phenotype (%)” value [4] was 24% and the “Population Normal (%)” value [4] was 86%. The “Population Pyknosed Nuclei (%)” value [4] was 8%, the “Population Tubulin-Different-Phenotype (%)” value [4] was 32% and the “Total Cell Count” value [4] was 179. The “Population Apoptotic (%)” value [5] was 28%, the “Population Fragmented Nuclei (%)” value [5] was 5% and the “Population Healthy Nuclei (%)” value [5] was 82%. For the same compound, the “Population Hoechst High Intensity Objects (%)” value [5] was 5%, the “Population Membrane Permeable-Phenotype (%)” value [5] was 17% and the “Population Mitochondria Different-Phenotype (%)” value [5] was 22%. For the same compound, the “Population Mitotic Cells (%)” value [5] was 71%, the “Population Normal (%)” value [5] was 94% and the “Population Pyknosed Nuclei (%)” value [5] was 12%. For the same compound, the “Population Tubulin-Different-Phenotype (%)” value [5] was 44%, the “Total Cell Count” value [5] was 219 and the “Population Apoptotic (%)” value [6] was 44%. The “Population Fragmented Nuclei (%)” value [6] was 9%, the “Population Hoechst High Intensity Objects (%)” value [6] was 8% and the “Population Membrane Permeable-Phenotype (%)” value [6] was 12%. For the same compound, the “Population Mitochondria Different-Phenotype (%)” value [6] was 27%, the “Population Mitotic Cells (%)” value [6] was 55% and the “Population Normal (%)” value [6] was 91%. The “Population Pyknosed Nuclei (%)” value [6] was 7%, the “Population Tubulin-Different-Phenotype (%)” value [6] was 39% and the “Total Cell Count” value [6] was 118. The “Population Fragmented Nuclei (%)” value [7] was 1%, the “Population Healthy Nuclei (%)” value [7] was 96% and the “Population Hoechst High Intensity Objects (%)” value [7] was 1%. For the same compound, the “Population Membrane Permeable-Phenotype (%)” value [7] was 7%, the “Population Mitochondria Different-Phenotype (%)” value [7] was 16% and the “Population Normal (%)” value [7] was 98%. The “Population Pyknosed Nuclei (%)” value [7] was 1%, the “Population Tubulin-Different-Phenotype (%)” value [7] was 28% and the “Total Cell Count” value [7] was 264. The “Population Apoptotic (%)” value [8] was 75%, the “Population Fragmented Nuclei (%)” value [8] was 11% and the “Population Healthy Nuclei (%)” value [8] was 85%. For the same compound, the “Population Hoechst High Intensity Objects (%)” value [8] was 7%, the “Population Membrane Permeable-Phenotype (%)” value [8] was 10% and the “Population Mitochondria Different-Phenotype (%)” value [8] was 34%. For the same compound, the “Population Mitotic Cells (%)” value [8] was 25%, the “Population Normal (%)” value [8] was 92% and the “Population Pyknosed Nuclei (%)” value [8] was 3%. The “Population Tubulin-Different-Phenotype (%)” value [8] was 32% and the “Total Cell Count” value [8] was 222.

`CCN1CCN(Cc2ccc(Nc3ncc(F)c(-c4cc(F)c5nc(C)n(C(C)C)c5c4)n3)nc2)CC1.CS(=O)(=O)O` was tested, and the “Population Apoptotic (%)” value [1] was 46%, the “Population Fragmented Nuclei (%)” value [1] was 18% and the “Population Healthy Nuclei (%)” value [1] was 63%. The “Population Hoechst High Intensity Objects (%)” value [1] was 8%, the “Population Membrane Permeable-Phenotype (%)” value [1] was 4% and the “Population Mitochondria Different-Phenotype (%)” value [1] was 92%. For the same compound, the “Population Mitotic Cells (%)” value [1] was 53%, the “Population Normal (%)” value [1] was 91% and the “Population Pyknosed Nuclei (%)” value [1] was 17%. For the same compound, the “Population Tubulin-Different-Phenotype (%)” value [1] was 91%, the “Total Cell Count” value [1] was 160 and the “Population Apoptotic (%)” value [2] was 40%. The “Population Fragmented Nuclei (%)” value [2] was 17%, the “Population Healthy Nuclei (%)” value [2] was 67% and the “Population Hoechst High Intensity Objects (%)” value [2] was 6%. The “Population Membrane Permeable-Phenotype (%)” value [2] was 8%, the “Population Mitochondria Different-Phenotype (%)” value [2] was 91% and the “Population Mitotic Cells (%)” value [2] was 60%. For the same compound, the “Population Normal (%)” value [2] was 93%, the “Population Pyknosed Nuclei (%)” value [2] was 14% and the “Population Tubulin-Different-Phenotype (%)” value [2] was 97%. For the same compound, the “Total Cell Count” value [2] was 73, the “Population Apoptotic (%)” value [3] was 82% and the “Population Fragmented Nuclei (%)” value [3] was 35%. For the same compound, the “Population Healthy Nuclei (%)” value [3] was 29%, the “Population Hoechst High Intensity Objects (%)” value [3] was 5% and the “Population Membrane Permeable-Phenotype (%)” value [3] was 66%. The “Population Mitochondria Different-Phenotype (%)” value [3] was 100%, the “Population Mitotic Cells (%)” value [3] was 18% and the “Population Normal (%)” value [3] was 94%. The “Population Pyknosed Nuclei (%)” value [3] was 35%, the “Total Cell Count” value [3] was 151 and the “Population Apoptotic (%)” value [4] was 83%. For the same compound, the “Population Fragmented Nuclei (%)” value [4] was 32%, the “Population Healthy Nuclei (%)” value [4] was 22% and the “Population Hoechst High Intensity Objects (%)” value [4] was 9%. The “Population Membrane Permeable-Phenotype (%)” value [4] was 88%, the “Population Mitochondria Different-Phenotype (%)” value [4] was 94% and the “Population Mitotic Cells (%)” value [4] was 16%. The “Population Normal (%)” value [4] was 90%, the “Population Pyknosed Nuclei (%)” value [4] was 45% and the “Population Tubulin-Different-Phenotype (%)” value [4] was 100%. For the same compound, the “Total Cell Count” value [4] was 88, the “Population Apoptotic (%)” value [5] was 53% and the “Population Fragmented Nuclei (%)” value [5] was 19%. For the same compound, the “Population Healthy Nuclei (%)” value [5] was 59%, the “Population Hoechst High Intensity Objects (%)” value [5] was 8% and the “Population Membrane Permeable-Phenotype (%)” value [5] was 10%. For the same compound, the “Population Mitochondria Different-Phenotype (%)” value [5] was 91%, the “Population Mitotic Cells (%)” value [5] was 46% and the “Population Normal (%)” value [5] was 91%. For the same compound, the “Population Pyknosed Nuclei (%)” value [5] was 20%, the “Population Tubulin-Different-Phenotype (%)” value [5] was 89% and the “Total Cell Count” value [5] was 171. For the same compound, the “Population Apoptotic (%)” value [6] was 58%, the “Population Fragmented Nuclei (%)” value [6] was 20% and the “Population Healthy Nuclei (%)” value [6] was 61%. For the same compound, the “Population Hoechst High Intensity Objects (%)” value [6] was 10%, the “Population Membrane Permeable-Phenotype (%)” value [6] was 21% and the “Population Mitochondria Different-Phenotype (%)” value [6] was 85%. The “Population Mitotic Cells (%)” value [6] was 41%, the “Population Normal (%)” value [6] was 89% and the “Population Pyknosed Nuclei (%)” value [6] was 17%. For the same compound, the “Population Tubulin-Different-Phenotype (%)” value [6] was 87%, the “Total Cell Count” value [6] was 75 and the “Population Apoptotic (%)” value [7] was 96%. For the same compound, the “Population Fragmented Nuclei (%)” value [7] was 41%, the “Population Healthy Nuclei (%)” value [7] was 8% and the “Population Hoechst High Intensity Objects (%)” value [7] was 8%. The “Population Membrane Permeable-Phenotype (%)” value [7] was 72%, the “Population Mitochondria Different-Phenotype (%)” value [7] was 90% and the “Population Mitotic Cells (%)” value [7] was 3%. The “Population Normal (%)” value [7] was 91%, the “Population Pyknosed Nuclei (%)” value [7] was 49% and the “Population Tubulin-Different-Phenotype (%)” value [7] was 90%. The “Total Cell Count” value [7] was 135, the “Population Apoptotic (%)” value [8] was 97% and the “Population Fragmented Nuclei (%)” value [8] was 27%. The “Population Healthy Nuclei (%)” value [8] was 13%, the “Population Hoechst High Intensity Objects (%)” value [8] was 20% and the “Population Membrane Permeable-Phenotype (%)” value [8] was 100%. The “Population Mitochondria Different-Phenotype (%)” value [8] was 87%, the “Population Mitotic Cells (%)” value [8] was 2% and the “Population Normal (%)” value [8] was 79%. For the same compound, the “Population Pyknosed Nuclei (%)” value [8] was 59%, the “Population Tubulin-Different-Phenotype (%)” value [8] was 100% and the “Total Cell Count” value [8] was 74. The “Population Apoptotic (%)” value [9] was 55%, the “Population Fragmented Nuclei (%)” value [9] was 26% and the “Population Membrane Permeable-Phenotype (%)” value [9] was 18%. For the same compound, the “Population Mitochondria Different-Phenotype (%)” value [9] was 82%, the “Population Mitotic Cells (%)” value [9] was 44% and the “Population Pyknosed Nuclei (%)” value [9] was 21%. For the same compound, the “Population Tubulin-Different-Phenotype (%)” value [9] was 79%, the “Total Cell Count” value [9] was 215 and the “Population Apoptotic (%)” value [10] was 64%. For the same compound, the “Population Fragmented Nuclei (%)” value [10] was 25%, the “Population Healthy Nuclei (%)” value [10] was 51% and the “Population Hoechst High Intensity Objects (%)” value [10] was 8%. The “Population Membrane Permeable-Phenotype (%)” value [10] was 31%, the “Population Mitochondria Different-Phenotype (%)” value [10] was 71% and the “Population Mitotic Cells (%)” value [10] was 35%. The “Population Normal (%)” value [10] was 91%, the “Population Pyknosed Nuclei (%)” value [10] was 22% and the “Population Tubulin-Different-Phenotype (%)” value [10] was 84%. For the same compound, the “Total Cell Count” value [10] was 81, the “Population Apoptotic (%)” value [11] was 98% and the “Population Fragmented Nuclei (%)” value [11] was 43%. The “Population Healthy Nuclei (%)” value [11] was 2%, the “Population Hoechst High Intensity Objects (%)” value [11] was 15% and the “Population Membrane Permeable-Phenotype (%)” value [11] was 100%. For the same compound, the “Population Mitochondria Different-Phenotype (%)” value [11] was 100%, the “Population Mitotic Cells (%)” value [11] was 1% and the “Population Normal (%)” value [11] was 84%. For the same compound, the “Population Pyknosed Nuclei (%)” value [11] was 53%, the “Population Tubulin-Different-Phenotype (%)” value [11] was 100% and the “Total Cell Count” value [11] was 137. The “Population Apoptotic (%)” value [12] was 100%, the “Population Fragmented Nuclei (%)” value [12] was 17% and the “Population Healthy Nuclei (%)” value [12] was 45%. For the same compound, the “Population Hoechst High Intensity Objects (%)” value [12] was 34%, the “Population Mitochondria Different-Phenotype (%)” value [12] was 95% and the “Population Mitotic Cells (%)” value [12] was 0%. The “Population Normal (%)” value [12] was 65%, the “Population Pyknosed Nuclei (%)” value [12] was 36% and the “Population Tubulin-Different-Phenotype (%)” value [12] was 95%. For the same compound, the “Total Cell Count” value [12] was 70.
